In the RNAGym collection of RNA variant scans (doi:10.1126/science.aae0568) one finds yeast fitness data, which are given here for 167 variants.

This sample holds only a part of the variants without activity. A value given as a limit tells only on which side of the number the result lay.

B1: tRNA (parent)
chain: GUUCCGUUGGCGUAAUGGUAACGCGUCUCCCUCCUAAGGAGAAGACUGCGGGUUCGAGUCCCGUACGGAACG

The variants in this series derive from B1. Briefly: yeast fitness relative to wild type (ratio to wild type); higher = fitter; tRNA-Arg(CCU), competitive growth, 37 C, YPD. The essentials: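 A pool of Saccharomyces cerevisiae strains, each with a tRNA-Arg(CCU) gene variant at the native genomic locus, was competed in YPD at 37°C for 24 hours across six parallel replicates. The variants had been chemically synthesised at a 3% per-site mutation rate over 69 sites, and gene amplicons before and after competition were read by 100-nucleotide paired-end sequencing. Darwinian fitness relative to wild type rested on changes in genotype frequencies. Genotypes required ≥ 100 starting reads, and estimates < 0.5 were set to 0.5.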
As for G17C U19C G68U, the yeast fitness came out at 0.569.

As to G17U G67C, the yeast fitness turned out to be 0.798. In the case of G17C U28G U54A C62U A70C it was not above 0.5; in that of G17C G23C A43U C49A, 0.613; in that of G18A A21C G58C C60U, not above 0.5.

Turning to G17C U19A C49G C66U, the yeast fitness is not above 0.5. Consider G18A A37C A42C C55U, for which the yeast fitness is not above 0.5. In the case of G18A A57G, the yeast fitness amounted to 0.854. On to G18A A57C, for which the yeast fitness amounted to 0.626. As to G18A A57U, the yeast fitness turned out to be 0.588.

G17C U26C C46U U64A: the yeast fitness is not above 0.5. The figure for G18A A65U A69U is 0.718; for G17C C22G C24A it is not above 0.5. In the case of G17C U19C U59A it was not above 0.5; in that of G17C G56C G58C, not above 0.5. In the case of G17C A20G, the yeast fitness stood at 0.553. Take G18A C24U G48C U53G: the yeast fitness stood at 0.583. Take G17C U28G C30U C61A A69U: the yeast fitness is not above 0.5. The figure for G18A C33U U53A C55A is 0.523; for G17U A69C A70G it is 0.643; for G17C C27U A37G A65G it is not above 0.5. The figure for G18A A20U C60A is not above 0.5; for G18A C31A G56C A65C it is not above 0.5; for G17C G63A it is 0.674. In the case of G18A C29U C31A C55U G68C, the yeast fitness is not above 0.5. In the case of G17C G63A C66U, the yeast fitness is not above 0.5. The figure for G17C U53G is not above 0.5; for G18A C24U C29U C31U G39C it is not above 0.5. The figure for G17C G44C C66U is not above 0.5; for G17C A20G C30G A65U it is not above 0.5; for G18A A20G U54A A70G it is not above 0.5. The figure for G18A A21C G23U U32A A42U G48C is not above 0.5; for G17C U28A C30A C31A C60G A65G it is not above 0.5.

Consider G17C A21C C34G A37U A42U A57G, for which the yeast fitness is not above 0.5. In the case of G17C G38C G52C it was not above 0.5; in that of G17A U59A, 0.759; in that of G17U C46G U54G, not above 0.5.

Turning to G17C C46G A57U G63A, the yeast fitness is not above 0.5.

Consider G17C C60A G67A, for which the yeast fitness was not above 0.5. In the case of G17C G39C C66U A70U it was not above 0.5. The figure for G17C A21U is 0.559; for G17C C55A C60A it is 0.716; for G17C C24A A69C it is 0.553. In the case of G17C G18C C22A C60A C66U it was 0.561.

G17A U35G G63A G68C: the yeast fitness is not above 0.5. The figure for G18A C22A C46G U53A C61G A70C is 0.583; for G17C U26C it is 0.698; for G18A C30U G41C G50A A65C it is not above 0.5.

For G17C A42U G44C A45U G58A, the yeast fitness is not above 0.5. For the variant G18A A42C, the yeast fitness came out at 0.635. The figure for G18A A42U is 0.683; for G17C G48C A65G it is 0.562; for G17C C22A C24G U28C C33A it is not above 0.5. With G17C U26C U28C C29G A42C G51A, the yeast fitness is not above 0.5. In the case of G18A C33A A36C A43G C55G it was not above 0.5; in that of G17U A45U C55U A70C, not above 0.5; in that of G18A C27A G48A, 0.612. In the case of G17C C34A U59C, the yeast fitness is 0.542. In the case of G17C C24G U28A C30U G52A it was not above 0.5. The figure for G18A C27G is not above 0.5.

As to G18A C27U, the yeast fitness is 0.712. Take G17C C22U U32C A40U C66U: the yeast fitness was not above 0.5. The figure for G18A A21U is 0.528; for G18A C22A C61A A65G it is not above 0.5. In the case of G17C A20G U53G A70U it was not above 0.5. As for G17C C24G C46G C66U, the yeast fitness was not above 0.5. The figure for G17C C22G U26C U47A C66U is not above 0.5; for G17A U54A G56C it is 0.597; for G17C C49G C61A it is not above 0.5.

With G18A A20U C27G U47A, the yeast fitness was not above 0.5.

For the variant G18A A43G, the yeast fitness worked out at 0.904.

Take G18A A43C: the yeast fitness was 0.637. The figure for G18A C31G A40G G52C is not above 0.5. In the case of G17C C66A it was 0.575; in that of G17C C30U A40G, 0.686; in that of G17C C24G G48C, not above 0.5. In the case of G17C U35C A37G G51C, the yeast fitness is not above 0.5.

As to G17C G38A, the yeast fitness was found to be 0.599. The figure for G17C C46U is 0.686; for G17C C46A it is 0.609; for G18A C27U C34G G48C C49U it is not above 0.5. G18A C29A C33U C60G: the yeast fitness is not above 0.5. In the case of G17C C33U G56A A69U it was not above 0.5; in that of G18A C30A C34G, not above 0.5; in that of G17C C22U U26C C46A G63A, not above 0.5. In the case of G17C C27U A65G it was 0.598; in that of G17C A20G G51A, not above 0.5. Turning to G17C G51A U59A C66A, the yeast fitness is not above 0.5. The figure for G17U A37U A57C is not above 0.5. The figure for G18A C31G A40G C49U G52C is 0.618.

Regarding G17C A21G C27U C33G A42U A57G, the yeast fitness was not above 0.5.

As for G17C C27A C61G, the yeast fitness is not above 0.5. As to G17C U19A C24G U26A C34U A69U, the yeast fitness was not above 0.5. The figure for G17C G68C is 0.614. Take G18A C27U U28C C31A C55G C61A: the yeast fitness worked out at 0.572. Turning to G17U G38A G68A, the yeast fitness was not above 0.5. In the case of G18A A45C C49U C62G C66U it was not above 0.5; in that of G18A C33G C34G, not above 0.5.

Turning to G18A C24G G39C, the yeast fitness is not above 0.5. For G17C G52C C61A C66G, the yeast fitness came to 0.637. The figure for G18A C29U U35C G52C is not above 0.5.

Consider G18A A40G A65G, for which the yeast fitness was not above 0.5. Consider G17C C27A, for which the yeast fitness was 0.674. In the case of G17C C27G it was 0.558; in that of G17C C27U, 0.617.

Consider G17C C29A C46U, for which the yeast fitness was determined as 0.867. Consider G17C A42C C60A, for which the yeast fitness was not above 0.5. G17C C30A C34G A37C U53C G63C: the yeast fitness is not above 0.5.

Regarding G18A C24G, the yeast fitness is 0.666. As to G18A C24U, the yeast fitness is 0.646.

As to G18A C29G A37G, the yeast fitness turned out to be 0.598. As to G17C C22G C30U G41C C46U A65U, the yeast fitness was not above 0.5.

Turning to G17A U53G C55U, the yeast fitness was not above 0.5. In the case of G17U C24A C31U it was not above 0.5; in that of G18A C29A, 0.539. In the case of G17A U35G U59C it was not above 0.5.

Take G17C U26A A69C: the yeast fitness was not above 0.5. In the case of G17C U59G it was 0.674. As to G17C C46U G50C C55A G63A C66U, the yeast fitness is not above 0.5. The figure for G17C A45C G48A U59A is 0.622; for G17C A20U C33G it is not above 0.5; for G18A A21C A43C G48A G52A G63A it is not above 0.5. In the case of G18A C24U C30U C34U U54A it was 0.531. For the variant G17C C29U U32A C46U C60A C66G, the yeast fitness is not above 0.5. Regarding G17C G18C A69U, the yeast fitness was not above 0.5. The figure for G18A C33U A42G is 0.54; for G18A A21U G68A it is not above 0.5; for G17C U19C A65G it is 0.573. The figure for G18A C22A C61A A65G A70U is 0.585. With G18A C29G A37G C60A C62G, the yeast fitness is 0.728. For G17C G18C G39A A57C, the yeast fitness is not above 0.5. With G18A A37U G68C, the yeast fitness was 0.579. G17C U28G G48A: the yeast fitness worked out at 0.558. Take G17C C55G G67A A69C: the yeast fitness is not above 0.5. In the case of G17C A21U C33G it was not above 0.5; in that of G17C A45G, 0.546; in that of G17U U28A C29G C33U C34G A42U, not above 0.5. The figure for G17C G39C A45U G58C is not above 0.5; for G17C C46G C55U it is 0.571; for G17C U19C it is 0.785. The figure for G17C G23C U47G is not above 0.5; for G18A C31U G58A it is 0.643; for G17C G44A G48A it is 0.529. As for G17C G67A, the yeast fitness is 0.67. G17C C34A A57C: the yeast fitness was 0.561. The figure for G17C C29U U32A C46U is not above 0.5; for G17C U32C it is 0.644. As to G17C C22G C29A C46U A65C, the yeast fitness was not above 0.5. The figure for G17C U32G C33U G56A G58A is not above 0.5. In the case of G18A A21C A37C C66A it was 0.695. The figure for G18A A37U C61U U64A is not above 0.5; for G17U A37G A42U G48C C49U it is not above 0.5. On to G17C G48A C55U, for which the yeast fitness is not above 0.5. In the case of G17C U32A C66U A70G it was not above 0.5.

Regarding G18A A36G A42U A70C, the yeast fitness worked out at 0.784. In the case of G17C G52C it was not above 0.5; in that of G17C A65U, 0.649; in that of G17C A65C, 0.67. In the case of G17C G25C A37G it was not above 0.5; in that of G17C C27A U32C C61A C66U, not above 0.5. The figure for G17C G25C C29G A36U G39A is not above 0.5; for G17A U64C C66U it is 0.69. For G17C G44C, the yeast fitness came out at 0.58. Regarding G17C G18C C22A G41C A42U U64C, the yeast fitness was not above 0.5.

With G17C C60U, the yeast fitness was 0.597. The figure for G17C C60G is not above 0.5; for G18A C30U G41C it is not above 0.5.
